The values below come from ChEMBL document CHEMBL1781958, “Discovery of pyridone-containing imidazolines as potent and selective inhibitors of neuropeptide Y Y5 receptor” (Bioorg Med Chem, 2009).

Data set [1] can be described thus: Drug level in anesthetized Sprague-Dawley rat plasma at 5 mg/kg, iv after 3 mins. Type of data set: ADME, organism-based. Details: dose 5 mg/kg, route intravenous. In short, it runs like this: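 Male SD rats under inactin (100 mg/kg). Femoral artery catheter for pressure, femoral vein for dosing, left ventricular catheter via the carotid for LVP; LV dp/dt_max derived from LVP. Vehicle (60% propylene glycol/water, 1 mL/kg) given first, compound 45 min later. Values are % change from baseline at 3 min after 5 mg/kg iv, with blood drawn at 3 min; n = 2–3.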

Data set [2] deals with Brain. Nature of the data set: Drug level in Sprague-Dawley rat brain at 10 mg/kg, po after 2 hrs. It counts as ADME, organism-based. Details: dose 10 mg/kg, route oral. The note with it: in vivo. In short, it runs like this: (§1)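 SD rats dosed orally at 10 mg/kg; brain (nmol/g) and plasma levels measured 2 h later.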
The nature of data set [3]: Ratio of drug level in brain to plasma in mdr1a expressing wild type CF1 mouse at 10 mg/kg, po after 2 hrs. Type of data set: ADME, organism-based. Details: dose 10 mg/kg, route oral. The note with it: read-out: BPR. In short, it runs like this: (§2)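 P-gp-deficient mdr1a (−/−) and wild-type mdr1a (+/+) CF-1 mice were dosed orally at 10 mg/kg. Brain (nmol/g) and plasma levels were taken 2 h post-dose, n = 3. The ratio was calculated from the mean values.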

Data set [4] is described as follows: Cmax in Sprague-Dawley rat at 3 mg/kg, po and 1 mg/kg, iv. It counts as ADME, organism-based. Particulars: in vivo. In short, it runs like this: (§3)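 PK in rats (oral 3 mg/kg, iv 1 mg/kg) and rhesus monkeys (oral 1 mg/kg, iv 0.3 mg/kg); values are means of n = 3.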
A short description of data set [5]: Cmax in rhesus monkey at 1 mg/kg, po and 0.3 mg/kg, iv. Type of data set: ADME, organism-based, Macaca mulatta. Particulars: in vivo. The method in brief:
as §3

Data set [6] can be described thus: Drug level in mdr1a expressing wild type CF1 mouse plasma at 10 mg/kg, po after 2 hrs. It counts as ADME, organism-based. Details: dose 10 mg/kg, route oral. In short, it runs like this: (§4)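 CF-1 mice, mdr1a (−/−) and (+/+), dosed orally at 10 mg/kg; brain and plasma concentrations taken 2 h after dosing; mean of n = 3.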
Data set [7] in a line: Bioavailability in rhesus monkey at 1 mg/kg, po and 0.3 mg/kg, iv. Particulars: in vivo. It counts as ADME, organism-based, Macaca mulatta.
Data set [8] in a line: Bioavailability in Sprague-Dawley rat at 3 mg/kg, po and 1 mg/kg, iv. The note with it: in vivo. It counts as ADME, organism-based. The method in brief:
as §3

Data set [9] can be described thus: Ratio of drug level in brain to plasma in mdr1a deficient CF1 mouse at 10 mg/kg, po after 2 hrs. Type of data set: ADME, organism-based. The note with it: read-out: BPR. The arrangement: dose 10 mg/kg, route oral. In short, it runs like this:
as §2

Data set [10] in a line: Drug level in mdr1a deficient CF1 mouse plasma at 10 mg/kg, po after 2 hrs. It counts as ADME, organism-based. Details: dose 10 mg/kg, route oral. In short, it runs like this: as §4
Data set [11] has as its system Brain. Nature of the data set: Drug level in mdr1a deficient CF1 mouse brain at 10 mg/kg, po after 2 hrs. Type of data set: ADME, organism-based. The arrangement: dose 10 mg/kg, route oral. Particulars: in vivo. The method in brief:
as §4

Data set [12] is described as follows: Ratio of drug level in brain to plasma of Sprague-Dawley rat at 10 mg/kg, po after 2 hrs. Type of data set: ADME, organism-based. The arrangement: dose 10 mg/kg, route oral. Particulars: read-out: BPR. In short, it runs like this: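 Sprague-Dawley rats were dosed orally at 10 mg/kg. Brain (nmol/g) and plasma concentrations were measured 2 h later, and the brain-to-plasma ratio was taken from these.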

Data set [13] in a line: Volume of distribution at steady state in Sprague-Dawley rat at 3 mg/kg, po and 1 mg/kg, iv. Type of data set: ADME, organism-based. Particulars: in vivo, read-out: Vdss. In short, it runs like this:
(§5)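 Pharmacokinetic parameters are the mean of n = 3 animals. Rats were dosed 1 mg/kg iv and 3 mg/kg po; rhesus monkeys 0.3 mg/kg iv and 1 mg/kg po.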

Data set [14] can be described thus: Drug level in anesthetized Beagle dog plasma at 1 mg/kg, iv infused over 10 mins measured immediately after end of dosing. Type of data set: ADME, organism-based, Canis lupus familiaris. Details: dose 1 mg/kg, route intravenous. In short, it runs like this:
(§6)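 Dogs were anesthetized and, after surgery, stabilized at least 1 h before baseline readings. Doses of 1, 2 and 5 mg/kg were infused iv over 10 min each (cumulative 1, 3, 8 mg/kg). QTc, MAP, LVSP, CO, HR and LV dp/dt_max were read at 0, 10 and 20 min as maximum % change from baseline. Plasma was sampled at the end of each dosing period; n = 3.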

Data set [15] is described as follows: AUC (0 to infinity) in rhesus monkey at 1 mg/kg, po. Type of data set: ADME, organism-based, Macaca mulatta. Details: time infinity, dose 1 mg/kg, route oral. The note with it: plasma. The method in brief: as §3
A short description of data set [16]: AUC (0 to infinity) in Sprague-Dawley rat at 3 mg/kg, po. It counts as ADME, organism-based. Particulars: plasma. The arrangement: time infinity, dose 3 mg/kg, route oral. The method in brief:
as §3

A short description of data set [17]: Drug level in anesthetized Beagle dog plasma at 5 mg/kg, iv infused over 10 mins measured immediately after end of dosing. It counts as ADME, organism-based, Canis lupus familiaris. The arrangement: dose 5 mg/kg, route intravenous. The method in brief: as §6
Data set [18] has as its system Brain. Put plainly: Drug level in mdr1a expressing wild type CF1 mouse brain at 10 mg/kg, po after 2 hrs. It counts as ADME, organism-based. Details: dose 10 mg/kg, route oral. The note with it: in vivo. The method in brief: as §4
Data set [19] in a line: Drug level in anesthetized Beagle dog plasma at 2 mg/kg, iv infused over 10 mins measured immediately after end of dosing. It counts as ADME, organism-based, Canis lupus familiaris. The arrangement: dose 2 mg/kg, route intravenous. In short, it runs like this:
as §6

Data set [20] is described as follows: Volume of distribution at steady state in rhesus monkey at 1 mg/kg, po and 0.3 mg/kg, iv. The note with it: in vivo, read-out: Vdss. Type of data set: ADME, organism-based, Macaca mulatta. The method in brief: as §5
A short description of data set [21]: Drug level in Sprague-Dawley rat plasma at 10 mg/kg, po after 2 hrs. It counts as ADME, organism-based. The arrangement: dose 10 mg/kg, route oral. In short, it runs like this:
as §1

As to `C[C@@H]1NC(c2cc(C#N)ccn2)=N[C@@]1(c1ccc(F)cc1)c1ccc(F)nc1`, the concentration at 0.05 h in data set [1] turned out to be 6.3 µM.
`C[C@@H]1NC(c2cnccn2)=N[C@@]1(c1ccc(F)cc1)c1ccc(F)nc1` showed a concentration at 0.05 h in [1] of 5.1 µM.
On the same count and under the same terms, the same measure for `C[C@@H]1NC(c2ccnc(C#N)c2)=N[C@@]1(c1ccc(F)cc1)c1ccc(F)nc1`: 4.3 µM; for `C[C@@H]1NC(c2cccc(S(N)(=O)=O)c2)=N[C@@]1(c1ccc(F)cc1)c1ccc(F)nc1`: 4.9 µM.
As for `C[C@@H]1NC(c2ccc(=O)n(C(F)F)c2)=N[C@@]1(c1ccc(F)cc1)c1ccc(F)nc1`, the Drug uptake is 0.91 nmol/g in the data set with Brain [2], 14.8 nmol/g with Brain [11] and 4 nmol/g in the data set on Brain [18]. For the same molecule, the Kp at 2 h in data set [3] came out at 0.48; in data set [9] it was 2.05; in data set [12] it was 0.42. The maximum concentration (Cmax) in [4] was 1.1 µM; in [5] it was 0.64 µM. The concentration at 2 h in data set [6] turned out to be 8.36 µM; in data set [10], 7.01 µM; in data set [21] it was 2.2 µM. Moreover, the bioavailability in data set [7] and in [8] was 92% in each case. Besides, the Vd in data set [13] was determined as 2.6 L/kg; in data set [20], 3.8 L/kg. The figures for the concentration at 10 min in [14], in data set [17] and in data set [19] were 7.7 µM, 26.9 µM and 14.3 µM, respectively. The AUC(0-inf) in data set [15] stood at 11 µM·h; in data set [16] it was 4.8 µM·h.
In turn, `C[C@@H]1NC(c2cccc(=O)[nH]2)=N[C@@]1(c1ccc(F)cc1)c1ccc(F)nc1` came in with a concentration at 0.05 h in [1] of 5.3 µM.
The same measure, in the same setting: the same measure for `C[C@@H]1NC(c2cccc(O)n2)=NC1(c1ccc(F)cc1)c1ccc(F)cc1`: 2.6 µM.

For orientation: Cmax means the maximum level reached in the sampled fluid or tissue. Broadly, the bioavailability is dose-corrected exposure relative to a reference, in per cent. What is called AUC(0-inf) is the area under the concentration-time curve extrapolated to infinity.
